These results are taken from ChEMBL document CHEMBL1135506, “Correlations between cytotoxicity and topography of some 2-arylidenebenzocycloalkanones determined by X-ray crystallography” (J Med Chem, 2002).

pIC50: −log10 of the molar value.

In one data set the test system is P388. The experiment in a line: Inhibitory activity against Murine P388 cells. The data set is classed as functional, cell-based. To be noted: Mus musculus.
Data set [1] can be described thus: Partition coefficient (logP). It counts as physicochemical. The following applies: octanol/water.
In data set [2] the test system is L1210. The experiment in a line: Inhibitory activity against L1210 leukemia cells. It counts as functional, cell-based. The following applies: Mus musculus. In outline: (§1)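 Murine L1210 lymphoid leukemia cells, human Molt 4/C8 T-lymphocytes and human CEM T-lymphocytes were tested up to a maximum concentration of 500 µM, and the read-out was IC50 (µM).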
The subject of another data set is CCRF-CEM. The experiment in a line: Inhibitory concentration against CEM T-lymphocytes. The data set is classed as functional, cell-based. The following applies: Homo sapiens. In outline:
as §1

Data set [3] can be described thus: Inhibitory concentration against proliferation of human Molt 4/C8 cells. The data set is classed as functional, cell-based. To be noted: Molt4/C8. In outline:
as §1

In data set [4] the test system is L1210. Put plainly: Effect on DNA biosyntheses in leukemia L1210 cells. The data set is classed as functional, cell-based. The following applies: Mus musculus. In outline:
(§2)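 L1210 cells, ~2 × 10⁵ per well, were exposed to a range of concentrations together with 0.25 µCi of [methyl-³H]deoxythymidine (DNA), [5-³H]uridine (RNA) or [3,4-³H]leucine (protein). They were incubated 20 h at 37 °C. Radioactivity in the trichloroacetic acid-insoluble fraction was then counted by liquid scintillation.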

Data set [5] concerns L1210. The experiment in a line: Effect on RNA biosyntheses in leukemia L1210 cells. The data set is classed as functional, cell-based. The following applies: Mus musculus. A digest of the protocol: as §2
Data set [6] relates to L1210. The experiment in a line: Effect on protein biosyntheses in leukemia L1210 cells. The data set is classed as functional, cell-based. To be noted: Mus musculus. A digest of the protocol: as §2
The test system of data set [7] is L1210. Put plainly: Effect on proliferation of leukemia L1210 cells. The data set is classed as functional, cell-based. The following applies: Mus musculus. A digest of the protocol: as §1

On to `COc1ccc(/C=C2\CCCc3ccccc3C2=O)cc1OC`, for which the pIC50 with P388 is 5.09; in the data set on L1210 [2], < 4.00; in the data set on CCRF-CEM it was 4.55; in [3], < 4.70. Also, the logP in data set [1] was 4.13.

Turning to `COc1ccc(/C=C2\Cc3ccccc3C2=O)c(OC)c1`, the pIC50 with P388 was 4.89; in the data set with L1210 [2], 4.85; in the data set on CCRF-CEM, 4.06; in data set [3], 4.31.

For the compound `COc1cc(/C=C2\CCc3ccccc3C2=O)cc(OC)c1OC`, the pIC50 in the data set on P388 was 5.17; with L1210 [2] it was 4.51; with CCRF-CEM it was 5.15; in data set [3] it was 5.08.

With `O=C1/C(=C/c2ccccc2[N+](=O)[O-])CCCc2ccccc21`, the pIC50 with P388 is 4.44; with L1210 [2], 4.33; in the data set with CCRF-CEM, 4.79; in [3], 4.40. In data set [1], this compound registered a logP of 4.07.

For `COc1ccccc1/C=C1\CCc2ccccc2C1=O`, the pIC50 in the data set with P388 is 4.76; with L1210 [2] it was 4.39; with CCRF-CEM, 4.90; in data set [3], 4.50.

`O=C1/C(=C/c2ccc(Cl)c(Cl)c2)Cc2ccccc21`: the pIC50 in the data set with P388 is 4.60; with L1210 [2], < 3.30; with CCRF-CEM, 3.40; in [3] it was < 3.30.

Regarding `O=C1/C(=C/c2ccccc2Br)CCc2ccccc21`, the pIC50 in the data set with P388 was 4.71; with L1210 [2], 4.48; in the data set on CCRF-CEM, 4.60; in data set [3] it was 4.43.

Consider `COc1ccccc1/C=C/C(=O)c1ccccc1`, for which the pIC50 with P388 was 4.80; in the data set with L1210 [2], 4.19; with CCRF-CEM, 5.07; in data set [3] it was 5.07.

Turning to `COc1cccc(/C=C2\Cc3ccccc3C2=O)c1OC`, the pIC50 in the data set on P388 was 4.54; in the data set on L1210 [2], 3.67; with CCRF-CEM, 4.42; in data set [3] it was 4.28.

As to `Cc1ccccc1/C=C1\CCc2ccccc2C1=O`, the pIC50 with P388 was 4.75; in the data set on L1210 [2], 4.30; in the data set on CCRF-CEM, 4.36; in data set [3], 4.38.

With `COc1ccc(/C=C/C(=O)c2ccccc2)cc1` [4-METHOXY CHALCONE], the pIC50 in the data set with P388 was 4.97; in the data set with L1210 [2] it was 4.30; in the data set with CCRF-CEM, 4.47; in data set [3], 4.52.

Consider `O=C1/C(=C/c2ccccc2Cl)CCCc2ccccc21`, for which the pIC50 in the data set on P388 was 4.90; with L1210 [2], 4.37; in the data set on CCRF-CEM it was 4.74; in data set [3], 4.43. This compound came in with a logP in data set [1] of 5.04.

Consider `O=C(/C=C/c1cccc([N+](=O)[O-])c1)c1ccccc1`, for which the pIC50 is 4.82 with P388, 4.08 with L1210 [2], 5.05 in the data set on CCRF-CEM and 5.07 in data set [3].

For `O=C(/C=C/c1ccc([N+](=O)[O-])cc1)c1ccccc1`, the pIC50 in the data set on P388 was 5.12; with L1210 [2], 4.23; in the data set on CCRF-CEM, 4.86; in data set [3] it was 5.08.

Turning to `Cc1ccccc1/C=C1\Cc2ccccc2C1=O`, the pIC50 in the data set on P388 is 4.62; in the data set on L1210 [2], 3.68; with CCRF-CEM, 4.25; in data set [3], 3.81.

`COc1ccc(/C=C2\CCc3ccccc3C2=O)c(OC)c1`: the pIC50 is 5.58 in the data set on P388, 5.10 with L1210 [2], 5.73 in the data set with CCRF-CEM and 5.77 in data set [3].

`COc1cccc(/C=C2\CCCc3ccccc3C2=O)c1OC`: the pIC50 was 5.07 in the data set with P388, < 3.30 in the data set with L1210 [2], 3.85 with CCRF-CEM and < 3.30 in data set [3]. This compound also yielded a logP in data set [1] of 4.54.

`COc1cc(/C=C2\Cc3ccccc3C2=O)cc(OC)c1OC`: the pIC50 with P388 is < 4.30; with L1210 [2], < 3.30; in the data set with CCRF-CEM, < 3.30; in data set [3] it was < 3.30.

As to `Cc1ccccc1/C=C1\CCCc2ccccc2C1=O`, the pIC50 with P388 was 4.82; in the data set with L1210 [2], 4.21; in the data set on CCRF-CEM it was 4.36; in [3], 4.44. In data set [1], this compound showed a logP of 4.92.

`O=C1/C(=C/c2ccccc2F)CCCc2ccccc21`: the pIC50 with P388 is 4.88; in the data set with L1210 [2], 4.22; in the data set with CCRF-CEM, 4.55; in [3] it was 4.38. Moreover, in data set [1], the logP amounted to 4.55.

For `N[C@@H](Cc1ccc(N(CCCl)CCCl)cc1)C(=O)O`, the negative logarithm of the IC50 (pIC50) in the data set with L1210 [4] and in the data set on L1210 [5] was < 4.00 in each case.

As for `O=C1/C(=C/c2ccc(Cl)c(Cl)c2)CCCc2ccccc21`, the pIC50 in the data set on P388 was 4.91; in the data set with L1210 [2], 4.34; with CCRF-CEM it was 4.93; in [3], 4.74. The compound further showed a logP in [1] of 5.71.

With `O=C1/C(=C/c2ccc(Cl)cc2Cl)Cc2ccccc21`, the pIC50 was < 4.30 with P388, < 3.30 with L1210 [2], < 3.30 with CCRF-CEM and < 3.30 in data set [3].

Turning to `COc1cccc(/C=C/C(=O)c2ccccc2)c1`, the pIC50 with P388 is 5.01; with L1210 [2], 4.35; in the data set on CCRF-CEM it was 5.07; in data set [3] it was 5.10.

As to `COc1ccccc1/C=C1\Cc2ccccc2C1=O`, the pIC50 in the data set on P388 was 4.55; in the data set on L1210 [4], 3.39; in the data set with L1210 [6], 3.78; in the data set with L1210 [2], 3.77; in the data set with CCRF-CEM, 4.24; in data set [3], 3.51. Also, the pIC50 in the data set on L1210 [7] is 3.77; with L1210 [5] it was 3.53.

In the case of `COc1ccc(/C=C2\CCc3ccccc3C2=O)cc1OC`, the pIC50 with P388 was 5.24; in the data set with L1210 [2], 4.38; in the data set with CCRF-CEM, 5.07; in data set [3], 4.94.

As for `O=C1/C(=C/c2ccccc2Br)Cc2ccccc21`, the pIC50 in the data set on P388 was < 4.30; in the data set on L1210 [2] it was 4.19; in the data set with CCRF-CEM it was 4.33; in data set [3], 4.02.

With `O=C1/C(=C/c2ccccc2Cl)Cc2ccccc21`, the pIC50 in the data set on P388 is 4.58; in the data set with L1210 [2], 3.82; with CCRF-CEM, 4.24; in data set [3] it was 3.89.

With `COc1ccc(/C=C2\CCCc3ccccc3C2=O)c(OC)c1`, the pIC50 in the data set with P388 is 5.11; in the data set on L1210 [2], 4.91; in the data set with CCRF-CEM, 4.32; in data set [3], 4.15. This compound had a logP in [1] of 5.01.

For `O=C1/C(=C/c2ccc(Cl)cc2Cl)CCc2ccccc21`, the pIC50 in the data set on P388 is 4.76; with L1210 [2] it was 4.46; with CCRF-CEM, 5.06; in [3] it was 4.55.

As for `O=C1/C(=C/c2ccccc2[N+](=O)[O-])CCc2ccccc21`, the pIC50 in the data set with P388 was 4.90; in the data set on L1210 [2], 4.97; with CCRF-CEM, 5.14; in [3] it was 5.09.

For the compound `O=C1/C(=C/c2ccccc2Br)CCCc2ccccc21`, the pIC50 in the data set on P388 is 4.70; in the data set on L1210 [2], 4.43; in the data set on CCRF-CEM, 4.49; in [3] it was 4.42. The same compound displayed a logP in [1] of 5.04.

In the case of `COc1ccccc1/C=C1\CCCc2ccccc2C1=O`, the pIC50 with P388 is 4.74; in the data set with L1210 [2], 4.34; in the data set with CCRF-CEM, 4.54; in data set [3], 4.43. Also, in data set [1], the log partition coefficient (logP) worked out at 4.69.

For `O=C(/C=C/c1ccccc1[N+](=O)[O-])c1ccccc1`, the pIC50 with P388 is 5.43; with L1210 [2] it was 4.52; with CCRF-CEM, 5.07; in [3] it was 5.08.

As for `O=C1/C(=C/c2ccccc2[N+](=O)[O-])Cc2ccccc21`, the pIC50 was 6.13 in the data set with P388; 4.83 in the data set with L1210 [4]; 4.76 with L1210 [6]; 5.12 in the data set on L1210 [2]; 5.45 in the data set with CCRF-CEM; 5.60 in data set [3]. The pIC50 is 5.12 in the data set on L1210 [7] and 4.93 in the data set on L1210 [5].

`O=C1/C(=C/c2ccccc2Cl)CCc2ccccc21`: the pIC50 with P388 was 4.76; with L1210 [2], 4.52; with CCRF-CEM, 5.06; in data set [3] it was 4.53.

As to `O=C1/C(=C/c2ccc(Cl)cc2Cl)CCCc2ccccc21`, the pIC50 in the data set on P388 is 4.85; in the data set on L1210 [2], < 3.30; in the data set with CCRF-CEM, 3.39; in data set [3], < 3.30. For the same compound, the logP in [1] came to 5.65.

Regarding `O=C1/C(=C/c2ccccc2F)CCc2ccccc21`, the pIC50 in the data set on P388 was 4.66; in the data set on L1210 [2] it was 4.64; in the data set with CCRF-CEM, 4.68; in data set [3], 4.44.

Regarding `COc1ccc(/C=C2\Cc3ccccc3C2=O)cc1OC`, the pIC50 was 4.62 with P388, 3.58 with L1210 [2], 3.54 with CCRF-CEM and 3.33 in data set [3].

In the case of `O=C1/C(=C/c2ccc(Cl)c(Cl)c2)CCc2ccccc21`, the negative-log IC50 (pIC50) with P388 is 4.88; in the data set with L1210 [2], 3.68; in the data set on CCRF-CEM, 5.01; in data set [3], 4.54.

As for `COc1cccc(/C=C2\CCc3ccccc3C2=O)c1OC`, the pIC50 was 4.91 with P388, 4.42 with L1210 [2], 4.54 with CCRF-CEM and 4.38 in [3].

Consider `COc1cc(/C=C2\CCCc3ccccc3C2=O)cc(OC)c1OC`, for which the pIC50 in the data set with P388 was 5.06; in the data set on L1210 [2], 4.45; with CCRF-CEM, 4.93; in data set [3] it was 4.64. For the same compound, the logP in [1] is 4.29.

In the case of `O=C1/C(=C/c2ccccc2F)Cc2ccccc21`, the pIC50 was 4.50 in the data set on P388, 3.82 in the data set with L1210 [2], 4.33 in the data set with CCRF-CEM and 4.27 in data set [3].
